Laboratory results published in ChEMBL document CHEMBL1135354, “Synthesis and activity of a novel class of tribasic macrocyclic antibiotics: the triamilides” (2002).
Converted amounts (≈) assume the structure as drawn.

Key:
Type in all cases: functional
[1] = test system: Escherichia coli; assay: In vitro minimum inhibitory concentration required to inhibit growth of Escherichia coli.
Procedure, shortened: (§1)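 Broth microdilution per NCCLS; E. coli 51A0150 (poultry lung) and P. multocida 59A0067 (turkey). Overnight BHI plate colonies suspended in saline to OD625 0.09 (0.5 McFarland), diluted 1:100 in BHI broth; final ~5×10^5 cfu/mL against 2-fold serial dilutions in BHI broth.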

[2] = test system: Pasteurella multocida; assay: Effective dose required to inhibit Pasteurella multocida infection model in mouse by subcutaneous administration
Procedure, shortened: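 Mice infected intranasally with P. multocida (respiratory disease model); drug given subcutaneously 0.5 h post-infection at 5–80 mg/kg. ED50 derived from number of surviving mice 4 days after infection.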

[3] = test system: Pasteurella multocida; assay: Minimum inhibitory concentration required to inhibit growth of Pasteurella multocida in vitro by microdilution method.; procedure, shortened: as §1
[4] = Pasteurella multocida, sc, read-out: ED50
[5] = Pasteurella multocida, read-out: MIC

Row | Compound | MIC ([1]; Escherichia coli) [µg/mL] | ED50 [2, 4] [mg/kg] | MIC [3, 5] [µg/mL] | MIC [1] [µg/mL] | ED50 [2] [mg/kg] | MIC [3] [µg/mL]
1 | CCCNC[C@@]1(O)[C@H](C)O[C@@H](O[C@H]2[C@H](C)[C@@H](O[C@@H]3O[C@H](C)C[C@H](N(C)C)[C@H]3O)[C@](C)(O)C[C@@H](C)CN[C@H](C)[C@@H](O)[C@](C)(O)[C@@H](CC)OC(=O)[C@@H]2C)C[C@@]1(C)OC | 0.39 (≈ 0.484 µM) | 12 | 0.1 (≈ 0.124 µM) | – | – | –
2 | CC[C@H]1OC(=O)[C@H](C)[C@@H](O[C@H]2C[C@@](C)(OC)[C@@](O)(Cn3ccnn3)[C@H](C)O2)[C@H](C)[C@@H](O[C@@H]2O[C@H](C)C[C@H](N(C)C)[C@H]2O)[C@](C)(O)C[C@@H](C)CN[C@H](C)[C@@H](O)[C@]1(C)O | 0.78 (≈ 0.956 µM) | 23 | 0.05 (≈ 0.0613 µM) | – | – | –
3 | CC[C@H]1OC(=O)[C@H](C)[C@@H](O[C@H]2C[C@@](C)(OC)[C@@](O)(CN(C)CCO)[C@H](C)O2)[C@H](C)[C@@H](O[C@@H]2O[C@H](C)C[C@H](N(C)C)[C@H]2O)[C@](C)(O)C[C@@H](C)CN[C@H](C)[C@@H](O)[C@]1(C)O | 1.56 (≈ 1.9 µM) | 12 | 0.1 (≈ 0.122 µM) | – | – | –
4 | CC[C@H]1OC(=O)[C@H](C)[C@@H](O[C@H]2C[C@@](C)(OC)[C@@](O)(CNC(C)(C)C)[C@H](C)O2)[C@H](C)[C@@H](O[C@@H]2O[C@H](C)C[C@H](N(C)C)[C@H]2O)[C@](C)(O)C[C@@H](C)CN[C@H](C)[C@@H](O)[C@]1(C)O | 0.39 (≈ 0.476 µM) | 14 | 0.1 (≈ 0.122 µM) | – | – | –
5 | CC[C@H]1OC(=O)[C@H](C)[C@@H](O[C@H]2C[C@@](C)(OC)[C@@](O)(CN(C)C3CC3)[C@H](C)O2)[C@H](C)[C@@H](O[C@@H]2O[C@H](C)C[C@H](N(C)C)[C@H]2O)[C@](C)(O)C[C@@H](C)CN[C@H](C)[C@@H](O)[C@]1(C)O | 0.78 (≈ 0.953 µM) | 17 | 0.1 (≈ 0.122 µM) | – | – | –
6 | CC[C@H]1OC(=O)[C@H](C)[C@@H](O[C@H]2C[C@@](C)(OC)[C@@](O)(CN3CCOCC3)[C@H](C)O2)[C@H](C)[C@@H](O[C@@H]2O[C@H](C)C[C@H](N(C)C)[C@H]2O)[C@](C)(O)C[C@@H](C)CN[C@H](C)[C@@H](O)[C@]1(C)O | 3.13 (≈ 3.75 µM) | 49 | 0.2 (≈ 0.24 µM) | – | – | –
7 | CC[C@H]1OC(=O)[C@H](C)[C@@H](O[C@H]2C[C@@](C)(OC)[C@@](O)(CSCCO)[C@H](C)O2)[C@H](C)[C@@H](O[C@@H]2O[C@H](C)C[C@H](N(C)C)[C@H]2O)[C@](C)(O)C[C@@H](C)CN[C@H](C)[C@@H](O)[C@]1(C)O | 1.56 (≈ 1.89 µM) | 51 | 0.2 (≈ 0.242 µM) | – | – | –
8 | CCCCCCNC[C@@]1(O)[C@H](C)O[C@@H](OC2[C@@H](C)C(=O)O[C@H](CC)[C@@](C)(O)[C@H](O)[C@@H](C)NC[C@H](C)C[C@@](C)(O)[C@H](O[C@@H]3O[C@H](C)C[C@H](N(C)C)[C@H]3O)[C@H]2C)C[C@@]1(C)OC (stereo partly specified) | 0.78 (≈ 0.92 µM) | > 80 | 0.2 (≈ 0.236 µM) | – | – | –
9 | CC[C@H]1OC(=O)[C@H](C)[C@@H](O[C@H]2C[C@@](C)(OC)[C@@](O)(Cn3ccnc3)[C@H](C)O2)[C@H](C)[C@@H](O[C@@H]2O[C@H](C)C[C@H](N(C)C)[C@H]2O)[C@](C)(O)C[C@@H](C)CN[C@H](C)[C@@H](O)[C@]1(C)O | 3.13 (≈ 3.84 µM) | 20 | 0.2 (≈ 0.245 µM) | – | – | –
10 | CC[C@H]1OC(=O)[C@H](C)[C@@H](O[C@H]2C[C@@](C)(OC)[C@@](O)(CNCCOC)[C@H](C)O2)[C@H](C)[C@@H](O[C@@H]2O[C@H](C)C[C@H](N(C)C)[C@H]2O)[C@](C)(O)C[C@@H](C)CN[C@H](C)[C@@H](O)[C@]1(C)O | 0.78 (≈ 0.949 µM) | 9.5 | < 0.1 | – | – | –
11 | CC[C@H]1OC(=O)[C@H](C)[C@@H](O[C@H]2C[C@@](C)(OC)[C@@](O)(CN(CCO)CCO)[C@H](C)O2)[C@H](C)[C@@H](O[C@@H]2O[C@H](C)C[C@H](N(C)C)[C@H]2O)[C@](C)(O)C[C@@H](C)CN[C@H](C)[C@@H](O)[C@]1(C)O | > 50 | – | 3.13 (≈ 3.67 µM) | – | – | –
12 | CC[C@H]1OC(=O)[C@H](C)[C@@H](O[C@H]2C[C@@](C)(OC)[C@@](O)(CNCC(F)(F)F)[C@H](C)O2)[C@H](C)[C@@H](O[C@@H]2O[C@H](C)C[C@H](N(C)C)[C@H]2O)[C@](C)(O)C[C@@H](C)CN[C@H](C)[C@@H](O)[C@]1(C)O | 1.56 (≈ 1.84 µM) | 46 | < 0.1 | – | – | –
13 | CCCCNC[C@@]1(O)[C@H](C)O[C@@H](O[C@H]2[C@H](C)[C@@H](O[C@@H]3O[C@H](C)C[C@H](N(C)C)[C@H]3O)[C@](C)(O)C[C@@H](C)CN[C@H](C)[C@@H](O)[C@](C)(O)[C@@H](CC)OC(=O)[C@@H]2C)C[C@@]1(C)OC | 0.39 (≈ 0.476 µM) | 23 | < 0.1 | – | – | –
14 | CC[C@H]1OC(=O)[C@H](C)[C@@H](O[C@H]2C[C@@](C)(OC)[C@@](O)(CN(C)CC)[C@H](C)O2)[C@H](C)[C@@H](O[C@@H]2O[C@H](C)C[C@H](N(C)C)[C@H]2O)[C@](C)(O)C[C@@H](C)CN[C@H](C)[C@@H](O)[C@]1(C)O (stereo in doubt; 8i) | – | – | – | 0.78 (≈ 0.968 µM) | 7.2 | < 0.1
